Experiment [1] has as its system Mus musculus. The experiment can be described thus: Hypoglycemic activity in fasted po dosed streptozotocin-induced diabetic ddY mouse assessed as decrease in blood glucose level after 6 hrs by glucose oxidase method. Format: functional. The settings on record: for ED50: read-out: ID50 (the source's name). The gist of the method:
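Male ddY mice given streptozotocin 150 mg/kg iv in saline via tail vein, used 1 or 4 weeks later; fasting glucose >150 mg/dl after 13–14 h fast. Graded doses. Percent fall computed from glucose before and after dosing versus 85 mg/dl normal mean. ID50 with 95% confidence limits from dose-inhibition curves; 7–12 mice per point, mean ± SEM.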

A further experiment relates to Pancreas. Kind of experiment: Stimulation of immunoreactive insulin release in perfused Wistar rat pancreas at 1 mg/ml for 10 mins by radioimmunoassay. The class given is functional. In short, it runs like this: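 Male Wistar rat pancreas (6–7 weeks) perfused via celiac artery with KRB pH 7.4, 0.5% BSA, 2% dextran, 2.8 mM glucose basal, 95% O2/5% CO2. Stimulated with 16.7 mM glucose ± 1 mg/ml test agent for 10 min. Portal vein effluent insulin measured by radioimmunoassay. n = 7.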

In experiment [2] the test system is Mus musculus. Kind of experiment: Hypoglycemic activity in fasted alloxan monohydrate-induced diabetic ddY mouse assessed as decrease in blood glucose level at 50 mg/kg, ip after 6 hrs by glucose oxidase method. The class given is functional. Details: scale not given: the % may be the effect or the level left. The following applies: route intraperitoneal. The gist of the method: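 Male ddY mice given alloxan monohydrate 90 mg/kg iv bolus in saline via tail vein, used 1 or 4 weeks later; fasting glucose >150 mg/dl after 13–14 h fast. Dosed 50 mg/kg ip; saline control. Glucose oxidase read-out. Percent fall = (A − B)/(A − 85) × 100, A and B being glucose before and 6 h after injection. Means ± SEM, n = 5–10.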

Experiment [3] concerns Mus musculus. The experiment can be described thus: Effect on blood glucose level in fasted ddY mouse at 50 mg/kg, ip after 6 hrs by glucose oxidase method. Format: functional, organism-based. Details: dose 50 mg/kg. The gist of the method: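 Non-diabetic male ddY mice, 7–8 weeks of age (33–41 g), fasted; 50 mg/kg given ip. Blood glucose measured by glucose oxidase on a glucose analyzer.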

Turning to `COc1ccc(Cl)cc1C(=O)NCCc1ccc(S(=O)(=O)NC(=O)NC2CCCCC2)cc1` [GLYBURIDE], in the experiment on Mus musculus [1], the Activity entry was “Dose-dependent effect” and the ED50 was 0.33 mg/kg.

Take `C[C@@H](CCC1(O)O[C@H]2C[C@H]3[C@@H]4CC[C@@H]5C[C@@H](O[C@@H]6O[C@H](CO)[C@H](O)[C@H](O)[C@H]6O[C@@H]6O[C@H](CO)[C@@H](O)[C@H](O)[C@H]6O)CC[C@]5(C)[C@H]4CC[C@]3(C)[C@H]2[C@@H]1C)CO[C@@H]1O[C@H](CO)[C@@H](O)[C@H](O)[C@H]1O` (stereo partly specified) [PROTOTIMOSAPONIN AIII]: the Activity result with Mus musculus [1] is “Dose-dependent effect”; in the experiment with Pancreas, 59.7 ng/mL; in the experiment on Mus musculus [2] it was 73.4%; in the experiment on Mus musculus [3], “Dose-dependent effect”. Moreover, the ED50 in the experiment with Mus musculus [1] was determined as 6.62 mg/kg.

Regarding `CC1=C(CC[C@H](C)CO[C@@H]2O[C@H](CO)[C@@H](O)[C@H](O)[C@H]2O)O[C@H]2C[C@H]3[C@@H]4CC[C@@H]5C[C@@H](O[C@@H]6O[C@H](CO)[C@H](O)[C@H](O)[C@H]6O[C@@H]6O[C@H](CO)[C@@H](O)[C@H](O)[C@H]6O)CC[C@]5(C)[C@H]4CC[C@]3(C)[C@@H]12` [PSEUDOPROTOTIMOSAPONIN AIII], in the experiment with Mus musculus [1], the Activity result was “Dose-dependent effect” and the ED50 stood at 4.33 mg/kg. In addition, in the experiment on Mus musculus [2], the Activity turned out to be 82.8%.

For `C[C@H]1CC[C@@]2(OC1)O[C@H]1C[C@H]3[C@@H]4CC[C@@H]5C[C@@H](O[C@@H]6O[C@H](CO)[C@H](O)[C@H](O)[C@H]6O[C@@H]6O[C@H](CO)[C@@H](O)[C@H](O)[C@H]6O)CC[C@]5(C)[C@H]4CC[C@]3(C)[C@H]1[C@@H]2C` [TIMOSAPONIN AIII], in the experiment with Mus musculus [2], the Activity amounted to 64.5%.

These data come from ChEMBL document CHEMBL1147346, “Isolation of pseudoprototimosaponin AIII from rhizomes of Anemarrhena asphodeloides and its hypoglycemic activity in streptozotocin-induced diabetic mice” (1993).
